Assay results collected from several papers.
Lines come from different studies, so protocols differ. pIC50: −log10 of the molar value.
Cell line: A498
Read-out: cell growth or viability

| SMILES | technique | tested at | time | measurement | result |
| --- | --- | --- | --- | --- | --- |
| COc1cc(-c2ccc(-c3ccc(C(=N)N)nc3)s2)cc(OC)c1OC | – | – | – | GI50 | 4910 nM |
| COc1ccc(C(=O)/C=C/c2cccc3ccccc23)cc1S(N)(=O)=O | SRB | 10 µM | – | inhibition | -7% |
| S=C([S][Au-][P+](CCCCCC[P+]([Au-][S]C(=S)n1cccn1)(c1ccccc1)c1ccccc1)(c1ccccc1)c1ccccc1)n1cccn1 | – | – | – | GI50 | 1010 nM |
| COc1cccc(Oc2ccccc2NC(=O)CNC(=O)c2cccc3ccccc23)c1 | SRB | – | 48 h | GI50 | 115 nM |
| Cc1cc(C)n(C(=S)[S][Au][PH](CCCCCC[PH]([Au][S]C(=S)n2nc(C)cc2C)(c2ccccc2)c2ccccc2)(c2ccccc2)c2ccccc2)n1 | – | – | – | GI50 | 384 nM |
| COc1cc(Nc2nccc(-c3cnn4nc(OC)ccc34)n2)cc(C(F)(F)F)c1 | ATP luminescence | – | – | pIC50 | 6.37 |
| CCC(=O)Nc1cc(Nc2cc(NC3CC3)n3ncc(C#N)c3n2)ccc1C | ATP luminescence | – | 72 h | pIC50 | 5.74 |
| COc1ccc(C(=O)/C=C/c2ccc3ccccc3c2)cc1S(N)(=O)=O | SRB | – | 48 h | GI50 | 14500 nM |
| CC(C)C[C@H](NC(=O)[C@H](Cc1ccccc1)NC(=O)c1cnccn1)B(O)O | ATP luminescence | – | – | pIC50 | 8.11 |
